From ChEMBL document CHEMBL1687766, “In vitro activity of the new multivalent glycopeptide-cephalosporin antibiotic TD-1792 against vancomycin-nonsusceptible Staphylococcus isolates” (Antimicrob Agents Chemother, 2010)
≈ marks a conversion by molar mass, not a printed value.

Tests used:
Assay type in all cases: functional
Staphylococcus aureus [1] = assay: Antimicrobial activity against vancomycin-heteroresistant Staphylococcus aureus after 24 hrs by microdilution method in presence of 50% human serum
Method in brief: (§1)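 Broth microdilution per CLSI, inoculum 5 × 10^5 CFU/ml, 24 h at 35°C, in duplicate. Medium was 50% (vol/vol) human serum plus 50% broth, final 25 SMHB for TD-1792 and 50 SMHB for daptomycin. Serum was heated 56°C for 1 h and filtered through 0.8, 0.5 and 0.22 μm. MBC by plating clear wells on BHI agar.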

Staphylococcus aureus [2] = assay: Antimicrobial activity against vancomycin-resistant Staphylococcus aureus isolate NY after 24 hrs by microdilution method in presence of 50% human serum; method in brief: as §1
Staphylococcus aureus [3] = assay: Ratio of MIC for vancomycin-intermediate Staphylococcus aureus isolate MU50 in presence of 50% human serum to MIC for vancomycin-intermediate Staphylococcus aureus isolate MU50
Method in brief: (§2)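 Ratio of the broth microdilution MIC (5 × 10^5 CFU/ml, 24 h, 35°C, duplicate) measured in 50% heat-treated human serum/supplemented Mueller-Hinton broth to the MIC measured in supplemented broth alone.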

Staphylococcus aureus [4] = assay: Antimicrobial activity against vancomycin-intermediate Staphylococcus aureus isolate MU50 assessed as bacterial count at 16 times MIC after 24 hrs by colony counting method
Method in brief: (§3)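 Time-kill in triplicate. Mid-exponential culture (OD600 ~0.3) diluted in supplemented Mueller-Hinton broth to 5 × 10^6 CFU/ml. Daptomycin was run at physiologic calcium, 1.1 to 1.3 mM. […] Samples at 0, 1, 4, 8 and 24 h were diluted in cold saline or vacuum filtered, then spiral-plated on BHI agar for 24 h at 35°C. Value is the log10 CFU/ml change from baseline at 24 h.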

Staphylococcus aureus [5] = assay: Antimicrobial activity against vancomycin-intermediate Staphylococcus aureus isolate NJ992 assessed as bacterial count at 8 times MIC after 24 hrs by colony counting method
Method in brief: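 24-h time-kill run in triplicate in supplemented Mueller-Hinton broth (12.5 μg/ml Mg, 25 μg/ml Ca), adjusted to 1.1–1.3 mM Ca for daptomycin. […] Samples were taken at 0, 1, 4, 8 and 24 h and counted on BHI agar after 24 h at 35°C. Value is log10 CFU/ml change from baseline at 24 h.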

Staphylococcus aureus [6] = assay: Antimicrobial activity against vancomycin-intermediate Staphylococcus aureus isolate MU50 assessed as bacterial count at 4 times MIC after 24 hrs by colony counting method in presence of 50% human serum
Method in brief: (§4)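 Triplicate 24-h time-kill in 50% human serum (heated 56°C 1 h, filtered) mixed with supplemented Mueller-Hinton broth, giving final 25 μg/ml Ca broth strength for TD-1792 and 50 for daptomycin. […] Samples from 0 to 24 h were counted on BHI agar (35°C, 24 h). Value is log10 CFU/ml change from baseline.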

Staphylococcus aureus [7] = assay: Antimicrobial activity against vancomycin-intermediate Staphylococcus aureus isolate MU50 assessed as bacterial count at 8 times MIC after 24 hrs by colony counting method in presence of 50% human serum; method in brief: as §4
Staphylococcus aureus [8] = assay: Antimicrobial activity against vancomycin-intermediate Staphylococcus aureus isolate MU50 assessed as bacterial count at 32 times MIC after 24 hrs by colony counting method in presence of 50% human serum; method in brief: as §4
Staphylococcus aureus [9] = assay: Antimicrobial activity against vancomycin-intermediate Staphylococcus aureus isolate NJ992 assessed as bacterial count at 4 times MIC after 24 hrs by colony counting method in presence of 50% human serum; method in brief: as §4
Staphylococcus aureus [10] = assay: Antimicrobial activity against vancomycin-intermediate Staphylococcus aureus isolate NJ992 assessed as bacterial count at 8 times MIC after 24 hrs by colony counting method in presence of 50% human serum
Method in brief: (§5)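 Time-kill in triplicate, starting inoculum 5 × 10^6 CFU/ml from a mid-exponential culture. Medium was 50% heat-treated, filtered human serum plus 50% broth, final 25 SMHB for TD-1792 and 50 SMHB for daptomycin. Drug at multiples of MIC. Samples to 24 h were plated on BHI agar for 24 h at 35°C. Value is the log10 CFU/ml change from baseline at 24 h.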

Staphylococcus aureus [11] = assay: Antimicrobial activity against vancomycin-intermediate Staphylococcus aureus isolate NJ992 assessed as bacterial count at 16 times MIC after 24 hrs by colony counting method in presence of 50% human serum; method in brief: as §5
Staphylococcus aureus [12] = assay: Antimicrobial activity against vancomycin-resistant Staphylococcus aureus isolate MI assessed as bacterial count at 4 times MIC after 24 hrs by colony counting method; method in brief: as §3
Staphylococcus aureus [13] = assay: Antimicrobial activity against vancomycin-resistant Staphylococcus aureus isolate MI assessed as bacterial count at 8 times MIC after 24 hrs by colony counting method; method in brief: as §3
Staphylococcus aureus [14] = assay: Antimicrobial activity against vancomycin-resistant Staphylococcus aureus isolate PA assessed as bacterial count at 16 times MIC after 24 hrs by colony counting method; method in brief: as §3
Staphylococcus aureus [15] = assay: Antimicrobial activity against vancomycin-resistant Staphylococcus aureus isolate MI assessed as bacterial count at 4 times MIC after 24 hrs by colony counting method in presence of 50% human serum; method in brief: as §5
Staphylococcus aureus [16] = assay: Antimicrobial activity against vancomycin-resistant Staphylococcus aureus isolate MI assessed as bacterial count at 16 times MIC after 24 hrs by colony counting method in presence of 50% human serum; method in brief: as §5
Staphylococcus aureus [17] = assay: Antimicrobial activity against vancomycin-resistant Staphylococcus aureus isolate MI assessed as bacterial count at 32 times MIC after 24 hrs by colony counting method in presence of 50% human serum; method in brief: as §5
Staphylococcus aureus [18] = assay: Ratio of MIC for vancomycin-intermediate Staphylococcus aureus in presence of 50% human serum to MIC for vancomycin-intermediate Staphylococcus aureus
[19] = tested on: Staphylococcus haemolyticus; assay: Ratio of MIC for vancomycin-intermediate Staphylococcus haemolyticus in presence of 50% human serum to MIC for vancomycin-intermediate Staphylococcus haemolyticus; method in brief: as §2
Staphylococcus aureus [20] = assay: Antimicrobial activity against vancomycin-resistant Staphylococcus aureus isolate MI after 24 hrs by microdilution method
Method in brief: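 Broth microdilution per CLSI, inoculum 5 × 10^5 CFU/ml, Mueller-Hinton broth with 12.5 μg/ml magnesium and 25 μg/ml calcium (SMHB). Daptomycin was instead tested in SMHB at physiologic calcium (final 1.1 to 1.3 mM). Incubation 24 h at 35°C; MIC read; run in duplicate. MBC from 5-μl samples of clear wells plated on BHI agar, 24 h at 35°C.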

Staphylococcus aureus [21] = assay: Antimicrobial activity against vancomycin-intermediate Staphylococcus aureus after 24 hrs by microdilution method in presence of 50% human serum; conditions: for MBC / MIC50 / MIC90: Staphylococcus aureus, 24 h; method in brief: as §1
[22] = tested on: Staphylococcus haemolyticus; assay: Antimicrobial activity against vancomycin-intermediate Staphylococcus haemolyticus after 24 hrs by microdilution method in presence of 50% human serum; conditions: for MBC / MIC50 / MIC90: Staphylococcus haemolyticus, 24 h
Method in brief: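 Broth microdilution MIC/MBC (5 × 10^5 CFU/ml, 24 h, 35°C, duplicate) in 50% heat-treated (56°C, 1 h), filtered human serum plus supplemented Mueller-Hinton broth, with final broth strength 25 for TD-1792 and 50 for daptomycin. MBC was taken by plating clear wells on BHI agar.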

| SMILES | MBC (Staphylococcus aureus [1]) [µg/mL] | MIC50 (Staphylococcus aureus [1]) [µg/mL] | MIC90 (Staphylococcus aureus [1]) [µg/mL] | MBC (Staphylococcus aureus [2]) [µg/mL] | MIC (Staphylococcus aureus [2]) [µg/mL] | Ratio (Staphylococcus aureus [3]) | log10CFU/ml (Staphylococcus aureus [4]) | log10CFU/ml (Staphylococcus aureus [5]) | log10CFU/ml (Staphylococcus aureus [6]) | log10CFU/ml (Staphylococcus aureus [7]) | log10CFU/ml (Staphylococcus aureus [8]) | log10CFU/ml (Staphylococcus aureus [9]) | log10CFU/ml (Staphylococcus aureus [10]) | log10CFU/ml (Staphylococcus aureus [11]) | log10CFU/ml (Staphylococcus aureus [12]) | log10CFU/ml (Staphylococcus aureus [13]) | log10CFU/ml (Staphylococcus aureus [14]) | log10CFU/ml (Staphylococcus aureus [15]) | log10CFU/ml (Staphylococcus aureus [16]) | log10CFU/ml (Staphylococcus aureus [17]) | further results |
| --- | --- | --- | --- | --- | --- | --- | --- | --- | --- | --- | --- | --- | --- | --- | --- | --- | --- | --- | --- | --- | --- |
| CCCCCCCCCC(=O)N[C@@H](Cc1c[nH]c2ccccc12)C(=O)N[C@H](CC(N)=O)C(=O)N[C@@H](CC(=O)O)C(=O)N[C@@H]1C(=O)NCC(=O)N[C@@H](CCCN)C(=O)N[C@@H](CC(=O)O)C(=O)N[C@H](C)C(=O)N[C@@H](CC(=O)O)C(=O)NCC(=O)N[C@H](CO)C(=O)N[C@@H]([C@H](C)CC(=O)O)C(=O)N[C@@H](CC(=O)c2ccccc2N)C(=O)O[C@@H]1C | 1 | 1 | 4 | 0.25 | 0.25 | 2 | 5.12 | 3.86 | 4.01 | 4.13 | 5.23 | 4.78 | 5.01 | 5.03 | 4.59 | 5 | 5.14 | 2.53 | 4.6 | 5.11 | Ratio (Staphylococcus aureus [18]): 2; Ratio [19]: 2; MBC (Staphylococcus aureus [20]): 0.25 µg/mL (≈ 0.154 µM); MIC (Staphylococcus aureus [20]): 0.25 µg/mL (≈ 0.154 µM); MBC50 (Staphylococcus aureus [21]): 4 µg/mL; MBC90 (Staphylococcus aureus [21]): 8 µg/mL; MBC (Staphylococcus aureus [21]): 1 µg/mL; MIC50 (Staphylococcus aureus [21]): 1 µg/mL; MIC90 (Staphylococcus aureus [21]): 4 µg/mL; MBC50 [22]: 4 µg/mL; MBC90 [22]: 8 µg/mL; MBC [22]: 1 µg/mL; MIC50 [22]: 1 µg/mL; MIC90 [22]: 4 µg/mL |
| CN[C@H](CC(C)C)C(=O)N[C@H]1C(=O)N[C@@H](CC(N)=O)C(=O)N[C@H]2C(=O)N[C@H]3C(=O)N[C@H](C(=O)N[C@H](C(=O)NCCCO/N=C(\C(=O)N[C@@H]4C(=O)N5C(C(=O)[O-])=C(C[n+]6ccccc6)CS[C@H]45)c4nc(N)sc4Cl)c4cc(O)cc(O)c4-c4cc3ccc4O)[C@H](O)c3ccc(c(Cl)c3)Oc3cc2cc(c3O[C@@H]2O[C@H](CO)[C@@H](O)[C@H](O)[C@H]2O[C@H]2C[C@](C)(N)[C@H](O)[C@H](C)O2)Oc2ccc(cc2Cl)[C@H]1O | 0.03 | 0.25 | 0.5 | 0.5 | 0.25 | 2 | 4.94 | 4.48 | 3.05 | 3.6 | 4.81 | 3.61 | 4.09 | 4.76 | 2.95 | 3.27 | 4.17 | 4.12 | 4.11 | 4.03 | Ratio (Staphylococcus aureus [18]): 2; Ratio [19]: 2; MBC (Staphylococcus aureus [20]): 0.5 µg/mL (≈ 0.252 µM); MIC (Staphylococcus aureus [20]): 0.25 µg/mL (≈ 0.126 µM); MBC50 (Staphylococcus aureus [21]): 0.25 µg/mL; MBC90 (Staphylococcus aureus [21]): 0.5 µg/mL; MBC (Staphylococcus aureus [21]): 0.03 µg/mL; MIC50 (Staphylococcus aureus [21]): 0.25 µg/mL; MIC90 (Staphylococcus aureus [21]): 0.5 µg/mL; MBC50 [22]: 0.25 µg/mL; MBC90 [22]: 0.5 µg/mL; MBC [22]: 0.03 µg/mL; MIC50 [22]: 0.25 µg/mL; MIC90 [22]: 0.5 µg/mL |
